Published values pooled from the literature.
Lines come from different studies, so protocols differ.
Target: Sodium-dependent dopamine transporter (SLC6A3, Homo sapiens, UniProt Q01959)

SMILES	read-out	action	technique	cell line	concentration	inhibition [%]
CN1CCN(c2ccnc(NCCc3ccccc3)n2)CC1	cell-free assay	–	–	–	10 µM	98
CCCCCCCCCCCC(=O)OC[C@@H](COP(=O)(O)OCCNC(=O)c1ccc(Cn2c(=O)[nH]c3c(N)nc(OCCOC)nc32)cc1)OC(=O)CCCCCCCCCCC	ligand displacement	–	radioligand	–	10 µM	64
Cc1cc2c(-c3ccco3)cnc(N[C@H]3CCN(C)C[C@@H]3C(=O)NC3CCCCC3)c2[nH]c1=O	cell-free assay	–	–	–	10 µM	8.66
CN(CCN1CCC(OC(=O)Nc2ccccc2-c2ccccc2)CC1)C(=O)c1ccc(CN2CCC(C(N)=O)CC2)cc1	ligand displacement	–	radioligand	–	1 µM	-4
COCc1c(-c2cc3cc(C)cc(OC)c3s2)c2c(N)ncnn2c1CN1CCNC(=O)C1	ligand displacement	–	radioligand	–	10 µM	35
CC(C)N1CCC[C@H]1CNC(=O)c1cn(C2CCCC2)c(=O)c2c1c1ccccc1n2C	ligand displacement	–	radioligand	–	10 µM	42
CCN(CC)CCCC[C@H](NC(=O)[C@H](CC(C)C)NC(=O)[C@H](C)NC(=O)[C@H](Cc1ccccc1)NC(=O)c1ccc(C(C)(C)C)cc1)C(=O)N[C@@H](CO)C(=O)OC	ligand displacement	–	radioligand	–	10 µM	7
Clc1ccc2c(C3CCN(CCc4c[nH]c5ccccc45)CC3)c[nH]c2c1	ligand displacement	–	radioligand	–	10 µM	96
COc1ccc(S(=O)(=O)N2CCCCC2)cc1C	ligand displacement	–	radioligand	–	10 µM	< 30
CC(C)Cn1cnc2c(N)nc3ccccc3c21	ligand displacement	–	radioligand	–	10 µM	25
Fc1ccc(C(OCCN2CCN(CCCc3ccccc3)CC2)c2ccc(F)cc2)cc1	transporter uptake	inhibitor	–	HEK293	1 µM	98
